Experimental data collected from several papers.
Lines come from different studies, so protocols differ.
Target: Casein kinase II subunit alpha (CSNK2A1, Homo sapiens, UniProt P68400)

Structure (SMILES)	effect on	method	concentration	remaining binding [%]
c1cncc(-c2cccc(Nc3nccc(NC4CCCCC4)n3)c2)c1	binding	competition with immobilised ligand	10 µM	72
C[C@@H](c1ccc(-n2cnc3c(N)ncnc32)cc1)N1CCc2nn(C)c(Cc3ccccc3)c2C1=O	binding	competition with immobilised ligand	0.1 µM	73
CN(C)c1nccc(-c2cnn3ncccc23)n1	binding		1 µM	39
N#CC1(c2ccccn2)CCN(Cc2cc(C(=O)N3CCCC3)c(=O)n3ccccc23)CC1	cell-free assay	competition with immobilised ligand	1 µM	100
CN(C)c1nccc(-c2cnc3ncccn23)n1	binding		1 µM	47
O=C1NC(c2ccccn2)Sc2ccccc21 (centres unmarked)	cell-free assay	competition with immobilised ligand	1 µM	61
CN(C)c1ncc(F)c(-c2cnn3ncccc23)n1	binding		1 µM	100
CCN1CCN(Cc2ccc(C(=O)Nc3ccc(C)c(Oc4ccc5c(c4)CC(=O)N5)c3)cc2C(F)(F)F)CC1	binding	competition with immobilised ligand	1 µM	100
CC1=C(C#N)[C@@H](c2ccc3[nH]nc(C)c3c2)C(C#N)=C(c2ccc(Cl)cc2)N1	cell-free assay	competition with immobilised ligand	1 µM	100
O=C(c1ccc(Nc2ncc(Cl)c(-c3cc4ccccc4s3)n2)cc1)N1CCC(N2CCCC2)CC1	binding	competition with immobilised ligand	1 µM	0.9
O=C(Nc1c[nH]nc1C(=O)NC1CCNCC1)c1cc(F)cc(F)c1	binding	competition with immobilised ligand	1 µM	100
N[C@@H]1CCN(c2nccc(-c3cnn4ncccc34)n2)C1	binding		1 µM	52
CCC(=O)N[C@H]1CC[C@@H](C(=O)N(C)c2ccc(-c3nc4ccccc4o3)cc2)C1	cell-free assay	competition with immobilised ligand	1 µM	74
O=C(c1ccc(Nc2nccc(-c3cc4ccccc4s3)n2)cc1)N1CCC(N2CCCC2)CC1	binding	competition with immobilised ligand	1 µM	23
C[C@@H]1CCN(c2nccc(-c3cnn4ncccc34)n2)C1	binding		1 µM	89
Cc1cc(-n2nc(Cc3cc(F)cc(C(F)(F)F)c3)nc2C)ccc1C(N)=O	cell-free assay	competition with immobilised ligand	1 µM	100
F[C@@H]1CCN(c2nccc(-c3cnn4ncccc34)n2)C1	binding		1 µM	58
CNC(=O)[C@@H]1CC[C@@H](n2c(-c3ccc4cnccc4c3)nc3ccc(C(=O)NCc4cccc(C(N)=O)c4)cc32)C1	binding	competition with immobilised ligand	1 µM	94
Cc1cnc(Nc2ccc(C(=O)N3CCC(N4CCCC4)CC3)cc2)nc1-c1cc2ccccc2s1	binding	competition with immobilised ligand	1 µM	0.5
CSc1cccnc1N1CCN(Cc2nc3ccccc3[nH]2)CC1	cell-free assay	competition with immobilised ligand	1 µM	81
